Values joined by “and” are separate entries in the source; they are usually repeats but may differ in a detail not shown here. Equal values may be shown once.
System: HEK-293T
Experiment: Multiplex assay against HEK293T
Assay type: toxicity, cell-based
Settings: human
Summary of the method: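 Cells stained live at seeding with Hoechst33342, BioTracker Green Microtubule Cytoskeleton Dye, MitoTracker Red and Annexin V Alexa Fluor 680 were imaged on a CQ1 microscope at 37°C and 5% CO2 after compound addition. Their classification by CellPathfinder machine-learning gating ran from Hoechst high-intensity objects versus normal cells, to healthy, pyknosed or fragmented nuclei among normal cells, to mitotic or apoptotic among pyknosed cells. Tubulin, mitochondrial-mass and membrane-permeability phenotypes are per cents of healthy-nucleus cells.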

[1] = 12 h, 1 µM, compound concentration 1 uM
[2] = 12 h, 10 µM, compound concentration 10 uM
[3] = 24 h, 1 µM, compound concentration 1 uM
[4] = 24 h, 10 µM, compound concentration 10 uM
[5] = 48 h, 1 µM, compound concentration 1 uM
[6] = 48 h, 10 µM, compound concentration 10 uM

## CSCC[C@H](NC=O)C(=O)N[C@@H](CC(C)C)C(=O)N[C@@H](Cc1ccccc1)C(=O)O
[1]
  Population Apoptotic (%): 28%
  Population Mitochondria Different-Phenotype (%): 47% and 57%
  Population Mitotic Cells (%): 71%
  Population Tubulin-Different-Phenotype (%): 23% and 16%
  Total Cell Count: 466 and 437
[2]
  Population Apoptotic (%): 54%
  Population Mitochondria Different-Phenotype (%): 52% and 64%
  Population Mitotic Cells (%): 45%
  Population Tubulin-Different-Phenotype (%): 37% and 31%
  Total Cell Count: 366 and 375
[3]
  Population Apoptotic (%): 21%
  Population Mitochondria Different-Phenotype (%): 21% and 37%
  Population Mitotic Cells (%): 78%
  Population Tubulin-Different-Phenotype (%): 14% and 12%
  Total Cell Count: 679 and 550
[4]
  Population Apoptotic (%): 25% and 36%
  Population Mitochondria Different-Phenotype (%): 38% and 53%
  Population Mitotic Cells (%): 75% and 64%
  Population Tubulin-Different-Phenotype (%): 25% and 22%
  Total Cell Count: 479 and 490
[5]
  Population Apoptotic (%): 29% and 20%
  Population Mitochondria Different-Phenotype (%): 12% and 17%
  Population Mitotic Cells (%): 79%
  Population Tubulin-Different-Phenotype (%): 12%
  Total Cell Count: 1154 and 838
[6]
  Population Apoptotic (%): 28% and 36%
  Population Mitochondria Different-Phenotype (%): 24% and 28%
  Population Mitotic Cells (%): 71% and 63%
  Population Tubulin-Different-Phenotype (%): 12% and 14%
  Total Cell Count: 704 and 674

## O=C1N=C(NCc2cccs2)S/C1=C\c1ccc2ncccc2c1
[1]
  Population Apoptotic (%): 11.2% and 8.04%
  Population Fragmented Nuclei (%): 4.18% and 2.19%
  Population Hoechst High Intensity Objects (%): 0%
  Population Membrane Permeable-Phenotype (%): 0%
  Population Mitochondria Different-Phenotype (%): 30.06% and 18.18%
  Population Mitotic Cells (%): 88.8% and 91.96%
  Population Normal (%): 100%
  Population Pyknosed Nuclei (%): 40.19% and 81.75%
  Total Cell Count: 311 and 137
[2]
  Population Apoptotic (%): 10.71% and 8.85%
  Population Fragmented Nuclei (%): 2.55% and 5.49%
  Population Healthy Nuclei (%): 68.88% and 25.61%
  Population Hoechst High Intensity Objects (%): 0%
  Population Membrane Permeable-Phenotype (%): 1.48% and 0%
  Population Mitochondria Different-Phenotype (%): 19.26% and 9.52%
  Population Mitotic Cells (%): 89.29% and 91.15%
  Population Normal (%): 100%
  Population Pyknosed Nuclei (%): 28.57% and 68.9%
  Population Tubulin-Different-Phenotype (%): 25.93% and 59.52%
  Total Cell Count: 392 and 164
[3]
  Population Apoptotic (%): 19.59% and 9.09%
  Population Fragmented Nuclei (%): 2.82% and 3.6%
  Population Healthy Nuclei (%): 74.35% and 33.09%
  Population Hoechst High Intensity Objects (%): 0%
  Population Membrane Permeable-Phenotype (%): 0.63% and 2.17%
  Population Mitochondria Different-Phenotype (%): 8.54% and 19.57%
  Population Mitotic Cells (%): 80.41% and 90.91%
  Population Normal (%): 100%
  Population Pyknosed Nuclei (%): 22.82% and 63.31%
  Population Tubulin-Different-Phenotype (%): 10.76% and 13.04%
[4]
  Population Apoptotic (%): 34.38% and 21.57%
  Population Fragmented Nuclei (%): 2.01% and 4.43%
  Population Healthy Nuclei (%): 73.87% and 31.01%
  Population Hoechst High Intensity Objects (%): 0%
  Population Membrane Permeable-Phenotype (%): 0% and 4.08%
  Population Mitochondria Different-Phenotype (%): 26.19% and 16.33%
  Population Mitotic Cells (%): 65.62% and 78.43%
  Population Normal (%): 100%
  Population Pyknosed Nuclei (%): 24.12% and 64.56%
  Population Tubulin-Different-Phenotype (%): 55.78% and 20.41%
  Total Cell Count: 398 and 158
[5]
  Population Apoptotic (%): 12.66% and 16.95%
  Population Fragmented Nuclei (%): 2.96% and 1.01%
  Population Healthy Nuclei (%): 86.89% and 69.35%
  Population Hoechst High Intensity Objects (%): 0% and 0.5%
  Population Membrane Permeable-Phenotype (%): 4.14% and 2.17%
  Population Mitochondria Different-Phenotype (%): 20.41% and 24.64%
  Population Mitotic Cells (%): 87.34% and 83.05%
  Population Normal (%): 100% and 99.5%
  Population Pyknosed Nuclei (%): 10.15% and 29.65%
[6]
  Population Apoptotic (%): 37.04% and 39.66%
  Population Fragmented Nuclei (%): 1.79% and 5.23%
  Population Healthy Nuclei (%): 91.3% and 56.86%
  Population Hoechst High Intensity Objects (%): 0%
  Population Membrane Permeable-Phenotype (%): 0.84% and 2.3%
  Population Mitochondria Different-Phenotype (%): 87.68% and 60.92%
  Population Mitotic Cells (%): 62.96% and 60.34%
  Population Normal (%): 100%
  Total Cell Count: 391 and 153

— ChEMBL document CHEMBL5724801, “EUbOPEN Chemogenomics Library - Multiplex” (2024)
